Measurements reported in ChEMBL document CHEMBL1135836, “Cyclodextrin-derived host molecules as reversal agents for the neuromuscular blocker rocuronium bromide: synthesis and structure-activity relationships” (J Med Chem, 2002).

Legend:
Type in all cases: functional
Cavia porcellus [1] = experiment: In vivo reversal activity versus ~90% block by rocuronium in guinea pig
How it was run: (§1)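 Male Dunkin-Hartley guinea pigs (600-900 g), anaesthetized ip with pentobarbitone 10 mg/kg plus urethane 1000 mg/kg, tracheotomized and ventilated. Continuous iv rocuronium infusion (~10 nmol kg-1 min-1) was raised to a steady 85-90% block. Increasing iv doses of agent were given cumulatively. ED50 = 50% recovery versus preblock twitch, by regression. Mean ± SEM of at least two experiments, or one.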

Cavia porcellus [2] = experiment: In vivo reversal activity versus ~90% block by rocuronium in guinea pig, expressed as % of maximum reversal at 3.2 umol/kg conc.
How it was run: (§2)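 Male Dunkin-Hartley guinea pigs (600-900 g) anaesthetized ip with pentobarbitone 10 mg/kg plus urethane 1000 mg/kg, tracheotomized and artificially ventilated. Continuous iv rocuronium bromide infusion (~10 nmol kg-1 min-1) raised until steady-state twitch block of 85-90%. Increasing single iv doses of reversal agent given by a separate catheter. Max reversal is peak twitch recovery versus preblock height at highest dose tested; means ± SEM, n ≥ 2 or single experiment.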

Mus musculus [3] = organism: Mus musculus; experiment: In vitro reversal activity versus ~90% block by rocuronium in isolated mouse hemidiaphragm, expressed as effective conc.
Mus musculus [4] = organism: Mus musculus; experiment: In vitro reversal activity versus ~90% block by rocuronium in isolated mouse hemidiaphragm, expressed as % of maximum reversal at 14.4 uM conc.
Mus musculus [5] = organism: Mus musculus; experiment: In vitro reversal activity versus ~90% block by rocuronium in isolated mouse hemidiaphragm, expressed as % of maximum reversal at 12.6 uM conc.
Cavia porcellus [6] = experiment: In vivo reversal activity versus ~90% block by rocuronium in guinea pig, expressed as % of maximum reversal at 2.5 umol/kg conc.; how it was run: as §2
Mus musculus [7] = organism: Mus musculus; experiment: In vitro reversal activity versus ~90% block by rocuronium in isolated mouse hemidiaphragm, expressed as % of maximum reversal at 3.6 uM conc.
Cavia porcellus [8] = experiment: In vivo reversal activity versus ~90% block by rocuronium in guinea pig, expressed as % of maximum reversal at 0.2 umol/kg conc.; how it was run: as §1
Mus musculus [9] = organism: Mus musculus; experiment: In vitro reversal activity versus ~90% block by rocuronium in isolated mouse hemidiaphragm, expressed as % of maximum reversal at 5.4 uM conc.
Cavia porcellus [10] = experiment: In vivo reversal activity versus ~90% block by rocuronium in guinea pig, expressed as % of maximum reversal at 0.6 umol/kg conc.; how it was run: as §1
Cavia porcellus [11] = experiment: In vivo reversal activity versus ~90% block by rocuronium in guinea pig, expressed as % of maximum reversal at 21 umol/kg conc.; how it was run: as §2
Mus musculus [12] = organism: Mus musculus; experiment: In vitro reversal activity versus ~90% block by rocuronium in isolated mouse hemidiaphragm, expressed as % of maximum reversal at 18 uM conc.
Cavia porcellus [13] = experiment: In vivo reversal activity versus ~90% block by rocuronium in guinea pig, expressed as % of maximum reversal at 30.7 umol/kg conc.; how it was run: as §2
Cavia porcellus [14] = experiment: In vivo reversal activity versus ~90% block by rocuronium in guinea pig, expressed as % of maximum reversal at 3.9 umol/kg conc.; how it was run: as §2
Mus musculus [15] = organism: Mus musculus; experiment: In vitro reversal activity versus ~90% block by rocuronium in isolated mouse hemidiaphragm, expressed as % of maximum reversal at 7.2 uM conc.
Cavia porcellus [16] = experiment: In vivo reversal activity versus ~90% block by rocuronium in guinea pig, expressed as % of maximum reversal at 1.3 umol/kg conc.; how it was run: as §1
Cavia porcellus [17] = experiment: In vivo reversal activity versus ~90% block by rocuronium in guinea pig, expressed as % of maximum reversal at 25.6 umol/kg conc.; how it was run: as §2
Mus musculus [18] = organism: Mus musculus; experiment: In vitro reversal activity versus ~90% block by rocuronium in isolated mouse hemidiaphragm, expressed as % of maximum reversal at 2.2 uM conc.
Cavia porcellus [19] = experiment: In vivo reversal activity versus ~90% block by rocuronium in guinea pig, expressed as % of maximum reversal at 1.4 umol/kg conc.; how it was run: as §1

Row | SMILES | ED50 (Cavia porcellus [1]) | EC50 (Mus musculus [3]) | Max reversal (Mus musculus [12]) | other results
1 | O=C([O-])CCCSCC1O[C@@H]2O[C@@H]3C(CSCCCC(=O)[O-])O[C@H](O[C@@H]4C(CSCCCC(=O)[O-])O[C@H](O[C@@H]5C(CSCCCC(=O)[O-])O[C@@H](O[C@@H]6C(CSCCCC(=O)[O-])O[C@H](O[C@@H]7C(CSCCCC(=O)[O-])O[C@H](O[C@@H]8C(CSCCCC(=O)[O-])O[C@H](O[C@H]1C(O)C2O)C(O)C8O)C(O)C7O)C(O)C6O)C(O)C5O)C(O)C4O)C(O)C3O.[Na+].[Na+].[Na+].[Na+].[Na+].[Na+].[Na+] (stereo not given in full) | 0.49 µmol/kg | 5 µM |  | Max reversal (Cavia porcellus [2]): 99.6%; Max reversal (Mus musculus [4]): 95.3%
2 | O=C([O-])CCCCCSCC1O[C@@H]2O[C@@H]3C(CSCCCCCC(=O)[O-])O[C@H](O[C@@H]4C(CSCCCCCC(=O)[O-])O[C@H](O[C@@H]5C(CSCCCCCC(=O)[O-])O[C@H](O[C@@H]6C(CSCCCCCC(=O)[O-])O[C@H](O[C@@H]7C(CSCCCCCC(=O)[O-])O[C@H](O[C@@H]8C(CSCCCCCC(=O)[O-])O[C@H](O[C@@H]9C(CSCCCCCC(=O)[O-])O[C@H](O[C@H]1C(O)C2O)C(O)C9O)C(O)C8O)C(O)C7O)C(O)C6O)C(O)C5O)C(O)C4O)C(O)C3O.[Na+].[Na+].[Na+].[Na+].[Na+].[Na+].[Na+].[Na+] (stereo not given in full) | 0.74 µmol/kg | 7 µM |  | Max reversal (Mus musculus [5]): 81.7%; Max reversal (Cavia porcellus [6]): 78.4%
3 | O=S(=O)([O-])CCCSCC1O[C@@H]2O[C@@H]3C(CSCCCS(=O)(=O)[O-])O[C@H](O[C@@H]4C(CSCCCS(=O)(=O)[O-])O[C@H](O[C@@H]5C(CSCCCS(=O)(=O)[O-])O[C@H](O[C@@H]6C(CSCCCS(=O)(=O)[O-])O[C@H](O[C@@H]7C(CSCCCS(=O)(=O)[O-])O[C@H](O[C@@H]8C(CSCCCS(=O)(=O)[O-])O[C@H](O[C@@H]9C(CSCCCS(=O)(=O)[O-])O[C@H](O[C@H]1C(O)C2O)C(O)C9O)C(O)C8O)C(O)C7O)C(O)C6O)C(O)C5O)C(O)C4O)C(O)C3O.[Na+].[Na+].[Na+].[Na+].[Na+].[Na+].[Na+].[Na+] (stereo not given in full) | 0.07 µmol/kg | 1.8 µM |  | Max reversal (Mus musculus [7]): 99.3%; Max reversal (Cavia porcellus [8]): 98.6%
4 | O=C([O-])CCC(=O)NCCSCC1O[C@@H]2O[C@@H]3C(CSCCNC(=O)CCC(=O)[O-])O[C@H](O[C@@H]4C(CSCCNC(=O)CCC(=O)[O-])O[C@H](O[C@@H]5C(CSCCNC(=O)CCC(=O)[O-])O[C@H](O[C@@H]6C(CSCCNC(=O)CCC(=O)[O-])O[C@H](O[C@@H]7C(CSCCNC(=O)CCC(=O)[O-])O[C@H](O[C@@H]8C(CSCCNC(=O)CCC(=O)[O-])O[C@H](O[C@@H]9C(CSCCNC(=O)CCC(=O)[O-])O[C@H](O[C@H]1C(O)C2O)C(O)C9O)C(O)C8O)C(O)C7O)C(O)C6O)C(O)C5O)C(O)C4O)C(O)C3O.[Na+].[Na+].[Na+].[Na+].[Na+].[Na+].[Na+].[Na+] (stereo not given in full) | 0.07 µmol/kg | 1.08 µM |  | Max reversal (Mus musculus [9]): 99.4%; Max reversal (Cavia porcellus [10]): 107.1%
5 | O=C([O-])CSCC1O[C@@H]2O[C@@H]3C(CSCC(=O)[O-])O[C@H](O[C@@H]4C(CSCC(=O)[O-])O[C@H](O[C@@H]5C(CSCC(=O)[O-])O[C@H](O[C@@H]6C(CSCC(=O)[O-])O[C@H](O[C@@H]7C(CSCC(=O)[O-])O[C@H](O[C@H]1C(O)C2O)C(O)C7O)C(O)C6O)C(O)C5O)C(O)C4O)C(O)C3O.[Na+].[Na+].[Na+].[Na+].[Na+].[Na+] (stereo not given in full) | > 21 µmol/kg | > 18 µM | 22.8% | Max reversal (Cavia porcellus [11]): 3.6%
6 | O=C([O-])Cc1ccc(SCC2O[C@@H]3O[C@@H]4C(CO)O[C@H](O[C@@H]5C(CO)O[C@H](O[C@@H]6C(CO)O[C@H](O[C@@H]7C(CO)O[C@H](O[C@@H]8C(CO)O[C@H](O[C@@H]9C(CO)O[C@H](O[C@@H]%10C(CO)O[C@H](O[C@H]2C(O)C3O)C(O)C%10O)C(O)C9O)C(O)C8O)C(O)C7O)C(O)C6O)C(O)C5O)C(O)C4O)cc1.[Na+] (stereo not given in full) | 4.55 µmol/kg | 34.7 µM | 45% | Max reversal (Cavia porcellus [13]): 97.1%
7 | OCCCCSCC1O[C@@H]2O[C@@H]3C(CSCCCCO)O[C@H](O[C@@H]4C(CSCCCCO)O[C@H](O[C@@H]5C(CSCCCCO)O[C@H](O[C@@H]6C(CSCCCCO)O[C@H](O[C@@H]7C(CSCCCCO)O[C@H](O[C@@H]8C(CSCCCCO)O[C@H](O[C@@H]9C(CSCCCCO)O[C@H](O[C@H]1C(O)C2O)C(O)C9O)C(O)C8O)C(O)C7O)C(O)C6O)C(O)C5O)C(O)C4O)C(O)C3O (stereo not given in full) | 3.94 µmol/kg | 6.5 µM | 78.9% | Max reversal (Cavia porcellus [14]): 52.8%
8 | O=C([O-])c1cccc(SCC2O[C@@H]3O[C@@H]4C(CSc5cccc(C(=O)[O-])c5)O[C@H](O[C@@H]5C(CSc6cccc(C(=O)[O-])c6)O[C@H](O[C@@H]6C(CSc7cccc(C(=O)[O-])c7)O[C@H](O[C@@H]7C(CSc8cccc(C(=O)[O-])c8)O[C@H](O[C@@H]8C(CSc9cccc(C(=O)[O-])c9)O[C@H](O[C@@H]9C(CSc%10cccc(C(=O)[O-])c%10)O[C@H](O[C@@H]%10C(CSc%11cccc(C(=O)[O-])c%11)O[C@H](O[C@H]2C(O)C3O)C(O)C%10O)C(O)C9O)C(O)C8O)C(O)C7O)C(O)C6O)C(O)C5O)C(O)C4O)c1.[Na+].[Na+].[Na+].[Na+].[Na+].[Na+].[Na+].[Na+] (stereo not given in full) | 0.28 µmol/kg | 3.3 µM |  | Max reversal (Mus musculus [15]): 95.7%; Max reversal (Cavia porcellus [16]): 102%
9 | Oc1ccc(SCC2O[C@@H]3O[C@@H]4C(CSc5ccc(O)cc5)O[C@H](O[C@@H]5C(CSc6ccc(O)cc6)O[C@H](O[C@@H]6C(CSc7ccc(O)cc7)O[C@H](O[C@@H]7C(CSc8ccc(O)cc8)O[C@H](O[C@@H]8C(CSc9ccc(O)cc9)O[C@H](O[C@@H]9C(CSc%10ccc(O)cc%10)O[C@H](O[C@@H]%10C(CSc%11ccc(O)cc%11)O[C@H](O[C@H]2C(O)C3O)C(O)C%10O)C(O)C9O)C(O)C8O)C(O)C7O)C(O)C6O)C(O)C5O)C(O)C4O)cc1 (stereo not given in full) | 4.1 µmol/kg | 4.9 µM |  | Max reversal (Cavia porcellus [17]): 79.3%; Max reversal (Mus musculus [4]): 93.2%
10 | O=C([O-])c1ccc(SCC2O[C@@H]3O[C@@H]4C(CSc5ccc(C(=O)[O-])cc5)O[C@H](O[C@@H]5C(CSc6ccc(C(=O)[O-])cc6)O[C@H](O[C@@H]6C(CSc7ccc(C(=O)[O-])cc7)O[C@H](O[C@@H]7C(CSc8ccc(C(=O)[O-])cc8)O[C@H](O[C@@H]8C(CSc9ccc(C(=O)[O-])cc9)O[C@H](O[C@@H]9C(CSc%10ccc(C(=O)[O-])cc%10)O[C@H](O[C@@H]%10C(CSc%11ccc(C(=O)[O-])cc%11)O[C@H](O[C@H]2C(O)C3O)C(O)C%10O)C(O)C9O)C(O)C8O)C(O)C7O)C(O)C6O)C(O)C5O)C(O)C4O)cc1.[Na+].[Na+].[Na+].[Na+].[Na+].[Na+].[Na+].[Na+] (stereo not given in full) | 0.12 µmol/kg | 1 µM |  | Max reversal (Mus musculus [18]): 97%; Max reversal (Cavia porcellus [19]): 97.6%
